The data set has as its system MS2 coat protein. Description: apparent Kd, MS2 coat protein; higher = weaker binding; RNA-MaP array; FMN 200 µM where present. A digest of the protocol: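 Apparent Kd: the median of filtered binding-curve fits from single clusters. Designs were transcribed on Illumina sequencing-chip clusters by stalled E. coli RNA polymerase and titrated with SNAP-549-labelled MS2 coat protein from 0.7 or 1.5 nM, doubling to 3 µM, in 100 mM Tris-HCl pH 7.5, 80 mM KCl, 4 mM MgCl2, BSA, DTT, yeast tRNA and Tween-20. Each series ran without and then with constant ligand, and green signal was normalised to red-channel RNA signal and control-cluster median Fmax.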

The mark [1] stands for this setting: designed as: ON switch for flavin mononucleotide, no ligand.
Setting [2] is: ligand present: flavin mononucleotide, designed as: ON switch for flavin mononucleotide.
Setting [3] is: designed as: OFF switch for flavin mononucleotide, no ligand.
Where [4] appears, read: ligand present: flavin mononucleotide, designed as: OFF switch for flavin mononucleotide.

As usually defined, the apparent Kd is a dissociation constant that holds for the conditions of the assay.

With “GCAGGACAUGAGGAUCACCCAUGUCUCAAAUAUUGAGGAUAUGGACACGGUAUAUCCGAACCAGAAGGCAACCUGC”, the “apparent Kd” value by setting is: under setting [1], 48.6 nM; under setting [2], 39.8 nM.
For “GAUCGUAUCCUAGGAUAUUCAUUAAAACAUGAGGAUCACCCAUGUAAAUUGGGAGAAGGAGGAUACGAUCAACAGCGAAAGCUG”, the “apparent Kd” value by setting is: under setting [1], 35.3 nM; under setting [2], 6.52 nM.
For “GCGGAUCUAGGAUAUACAUGAGGAUCACCCAUGUAAACUCUCUUGGAUGACUACUAUUGUAGAAGGAGAUAAGC”, the “apparent Kd” value by setting is: under setting [3], 25.4 nM; under setting [4], 41 nM.
For “AGUAACAGAGGAUAUACUAUUUUAUGUAUUUAUUAUUUUAAACAUGAGGAUCACCCAUGUAGAAGGCUGAAUGA”, in that order: 24.7 nM and 22.8 nM.
Turning to “CUUUUAUAAUAGAAGGUAGACUUCAUGAGGAUCACCCAUGUGUUGGUACUAAGGAUAUGUAAUAACAUGAGGAUCACCCAUGUU”, the “apparent Kd” value under setting [1] turned out to be 15.8 nM and the “apparent Kd” value under setting [2] stood at 16.1 nM.
Consider “UAGAACCUAGGAUAUACUUGGACCACUAAUGCACAGAUAUAACAUGAGGAUCACCCAUGUAGAAGGAGGAGUAA”, for which the “apparent Kd” value is 40.4 nM under setting [3] and 32.4 nM under setting [4].
With “GGGUACAUCGGAGGAUAUCAUGUAAAUACAUGAGGAUCACCCAUGUCGAUGGAGACAUCGGAGAUUGAGAAGGCCGAUGGACCG”, the “apparent Kd” value stood at 163 nM under setting [1] and 8.74 nM under setting [2].
In the case of “UGCGGAAGAGGAUAUACGUAGAAAUAGAUUCAUGUAAAACUACAUGAGGAUCACCCAUGUAGAAGGCUUUCGCU”, the “apparent Kd” value under setting [3] was determined as 24.8 nM and the “apparent Kd” value under setting [4] turned out to be 232 nM.
In the case of “CGGCCGCUACGCCGGCUCGACGCACAGGAUAUGCAGUUACAUGAGGAUCACCCAUGUGGCCAUGUGCAGAAGGGUGAUUCGCGA”, the “apparent Kd” value reads like this: under setting [1], 135 nM; under setting [2], 43.6 nM.
Consider “UUUUUGUGAGGAUAUCAGUAGUAGAACAAUAGUACUACUACUGAGAAGGCACAUGAGGAUCACCCAUGUUCUUC”, for which the “apparent Kd” value by setting is: under setting [3], 29 nM; under setting [4], 133 nM.
In the same order, the values of “UACAUGAGGAUCACCCAUGUUUUGUCGUGUAUGGUAUUUAUCUAGGAUAUCAUUUUAUCUAGUUAUGAGAAGGAGAAUAUUAAU” are 36.6 nM and 29.9 nM.
With “GUGGUGUAGAUACAGGAUAUGUUGCUCGUAACAUGAGGAUCACCCAUGUAUCUAUGAGAUAAAAUGCAGAAGGGUGCACACCACU”, the “apparent Kd” value came to 357 nM under setting [1] and 19.1 nM under setting [2].
For “AAGAAGUCAGGAUAUGCUGCUCGUCACUUGCGUGAUGAGUAGCAGAAGGGACAUGAGGAUCACCCAUGUAAAGC”, the “apparent Kd” value is, setting by setting: under setting [3], 44 nM; under setting [4], 52.4 nM.
As to “AUAUUGUGAGGAUAUGAACUUAGUAUCGAAACAUACUAAGUUCAGAAGGCACAUGAGGAUCACCCAUGUUUCUC”, the “apparent Kd” value by setting is: under setting [3], 68.6 nM; under setting [4], 430 nM.
For the sequence “UUCCAACGAGGAUAUCGAUGGUGGAACAUGAGGAUCACCCAUGUAUGAGAUAGUGUAGUUCGAGAAGGCGUUCAGU”, the “apparent Kd” value was 58 nM under setting [3] and 32.3 nM under setting [4].
Turning to “UUGCCUCAGAACAUGAGGAUCACCCAUGUGCUGCGGGCAACGUAGGAUAUGAUGGCGUGACGCCAUCAGAAGGAUGAUGGUACC”, the “apparent Kd” value stood at 5.92 nM under setting [1] and 6.15 nM under setting [2].
Turning to “GUACUGUAGUGAGGAUAUACGAGAUCGAUAGAUCGGCGAUCCAAUUAUACAUGAGGAUCACCCAUGUAGAAGGCACUUCAGUAC”, the “apparent Kd” value reads like this: under setting [3], 8.75 nM; under setting [4], 55.8 nM.
As to “ACGCAGCUGGGUGAGGAUAUCGGUGGUACUACAUGAGGAUCACCCAUGUCCGAAGCUCGGACCUCCGAGAAGGCGCCCGGCUGCG”, the “apparent Kd” value by setting is: under setting [1], 284 nM; under setting [2], 31.4 nM.
In the same order, the values of “GCUGUCGCGUGAGGAUAUGGUCAGCUUUGCUGACCAGAAGGCAUGUCAAUAGACAUGAGGAUCACCCAUGUGGUUAGGGCGGCU” are 1070 nM and 136 nM.
As for “GCUGCGCGAGGAUAUGCGGUUUGUGCUUUGGGCCCUGGCGUACAUGAGGAUCACCCAUGUAGAAGGCGUGUGGG”, the “apparent Kd” value is, setting by setting: under setting [3], 43.6 nM; under setting [4], 38.4 nM.
As to “UAGAUGGGAGGAUAUACGUAGAUGCAGGUUCGUGUGGUUCUACAUGAGGAUCACCCAUGUAGAAGGCCCGUCUU”, the “apparent Kd” value runs as follows: under setting [3], 16.6 nM; under setting [4], 27.5 nM.
For “ACGCGAUGGGAGAAGGUACUUUAAAAUAUUUUCACAUGAGGAUCACCCAUGUAAGGAUAUCCCAUCGUUAAAUAUUAUACAGCA”, in that order: 6.49 nM and 5.24 nM.
Regarding “CGUGUCAUCGAGAAGGCCUCAACAUGAGGAUCACCCAUGUUGUAAUAUGGGAGGAUAUCGAUGAUACAGCUACGUUUCGUAGCG”, the “apparent Kd” value by setting is: under setting [1], 19.1 nM; under setting [2], 6.07 nM.
As for “GUAGCAUACCGAGGAUAUUCAGGGCAUAAAUAAACAUGAGGAUCACCCAUGUGGCGAAAGCCUAGGGAGAAGGCGGAAUGCUAC”, the “apparent Kd” value runs as follows: under setting [1], 18.5 nM; under setting [2], 15.3 nM.
For “GCCAUCGCAUGAGGAUAUGGCACCGUUUCGGUGCCAGAAGGCAUGUCAAAUGACAUGAGGAUCACCCAUGUAGUUAAGAUGGCC”, in that order: 157 nM and 13 nM.
For the sequence “CAGGUAGACUGAGGAUAUACAAAAGACCUAGUCUAUCUAGGUCACAUCACAUGAGGAUCACCCAUGUAGAAGGCAGUCUGCCUG”, the “apparent Kd” value by setting is: under setting [3], 16.2 nM; under setting [4], 27.1 nM.
In the same order, the values of “UGUCGGAGCAGAGGAUAUUACAUGAGGAUCACCCAUGUAUGACCCAAUAGCUGGAAACAGCAAUGUAAGAAGGCUGCUCCGACA” are 14.6 nM and 295 nM.
In the same order, the values of “GCAGCAUAUGCAGGAUAUCAGCACGUGUAGUGCUGAGAAGGGCACAUGAGGAUCACCCAUGUGAUCAAUUAAUAUUUAUGCUGC” are 7.98 nM and 24.8 nM.
For the sequence “UUUGGGUGGCUGGAGGAUAUUCGAGUGGUUACAUGAGGAUCACCCAUGUGUCGCGCGGUACACGAGGAGAAGGCUGGCGGCCGUU”, the “apparent Kd” value under setting [1] came out at 50.8 nM and the “apparent Kd” value under setting [2] came to 22.4 nM.
For the sequence “AAAAAACAUGAGGAUCACCCAUGUGAGGAUAUCAAAUAAAGGCACAUGAGAAGGCAUAUGAGAAGGCACAUGAA”, the “apparent Kd” value runs as follows: under setting [3], 99.3 nM; under setting [4], 156 nM.
Turning to “AAAAAACAUGAGGAUCACCCAUGUAAGGAUAUGCUAAAAAAAAAAAAAAAAAAAAAAUGCAGAAGGUACAAAAA”, the “apparent Kd” value under setting [3] was 63.6 nM and the “apparent Kd” value under setting [4] was found to be 78.2 nM.
In the case of “GUAGCAUACCGAGGAUAUUCAGGGCGUAAAUAAACAUGAGGAUCACCCAUGUGGCGAAAGCCUAGGGAGAAGGCGGAAUGCUAC”, the “apparent Kd” value under setting [1] is 17.1 nM and the “apparent Kd” value under setting [2] was 16.8 nM.
Regarding “GCUGAAUGAACAUGAGGAUCACCCAUGUACAGGAAACUGAAUGAGGAUAUCCAUAGCAAAGCUAUGGAGAAGGCAUGGGUCAGC”, the “apparent Kd” value under setting [1] worked out at 338 nM and the “apparent Kd” value under setting [2] is 94 nM.
As to “GGAUGAGAAACUCAUCCAUAACGAACAUGAGGAUCACCCAUGUAGGAUAUGCUACUCAAAGAGUAGCAGAAGGACAUGUGCCUU”, the “apparent Kd” value is, setting by setting: under setting [3], 29.8 nM; under setting [4], 259 nM.
For “GGUGGACAUGAGGAUCACCCAUGUGAGGAUAUCGGCUGGCUAGUGGCGGCUGGCUUCUCGAGAAGGCGCAUAGU”, in that order: 49.7 nM and 72.5 nM.
On to “GUAGCAUACCGAGGAUAUUCAACCGGAAACGGAACAUGAGGAUCACCCAUGUGGCGAAAGCCUUGGGAGAAGGCGGAAUGCUAC”, for which the “apparent Kd” value is 77.5 nM under setting [1] and 20.6 nM under setting [2].
Turning to “UUAAGUCAUGUAGGAUAUCCGAUGCGAAGCGUUGGAGAAGGACAUGAGGAUCACCCAUGUUCUAGCGUCUGAGUACAGAUGCAA”, the “apparent Kd” value reads like this: under setting [3], 27 nM; under setting [4], 76 nM.
As for “GUCAGCUCGUGAGGAUAUACAACACUGCUUCGGCAGUGUAUUAACAUCACAUGAGGAUCACCCAUGUAGAAGGCACGAGCUGAU”, the “apparent Kd” value is, setting by setting: under setting [3], 4.99 nM; under setting [4], 7.45 nM.
For “UCGACUAGCGCCAGUCGAACAUGAGGAUCACCCAUGUACUCCAGAAGGCCGCCCAAGAACGGAGUGGAGGAUAUGGAGGUUCUC”, the “apparent Kd” value amounted to 42.9 nM under setting [1] and 30.4 nM under setting [2].
As for “GGAUGAUUAAUAGGAUAUUAGUUGUAAAAUGUUUAAGAAGGAUUAAUGAUUUAAACGACCAGUUACAUGAGGAUCACCCAUGUU”, the “apparent Kd” value by setting is: under setting [1], 27.9 nM; under setting [2], 21.4 nM.
For “UAGAUACAUGAGGAUCACCCAUGUGAGGAUAUCGUUUGUACUAAUCUUUUAGUAUUUUCGAGAAGGCACAUAUA”, the “apparent Kd” value reads like this: under setting [3], 73.9 nM; under setting [4], 183 nM.
Turning to “AAGAAGCUCACAGGAUAUCAGUAUAUGCGAUCUAGCGUAUUAAUGAACUGCUGAGAAGGGUGAGACAUGAGGAUCACCCAUGUA”, the “apparent Kd” value reads like this: under setting [1], 23.3 nM; under setting [2], 62.2 nM.
Take “AUCGUGCUAGGAUAUACAGACGGGUGUAGACGUGCAGGCAAACAUGAGGAUCACCCAUGUAGAAGGAGUAGUUA”: the “apparent Kd” value is, setting by setting: under setting [3], 159 nM; under setting [4], 88.8 nM.
As to “GCUGGACGUCGAGGAUAUGGGUGUGCGAGUCUUGGCACUGGACAUGAGGAUCACCCAUGUCGCUUCCAGAAGGCGACGUCCCUA”, the “apparent Kd” value came out at 35.1 nM under setting [1] and 6.55 nM under setting [2].
Consider “CGAUGUUGUGUCAGGAUAUGCGUUGCGAAAGCAAUGUAGAAGGGACAUGAGGAUCACCCAUGUUCUAACCAUCG”, for which the “apparent Kd” value runs as follows: under setting [3], 12.4 nM; under setting [4], 15.8 nM.
On to “CCUCGACAUGAGGAUCACCCAUGUAAGGAUAUGUUGACGAGCCAGAAAUGGCUGGUCAACAGAAGGUAUAUGUA”, for which the “apparent Kd” value reads like this: under setting [3], 31.9 nM; under setting [4], 121 nM.
In the same order, the values of “GCUAUUGAUGUAGGAUAUGAUAUAGAAACUAUGUCAGAAGGACAUGAGGAUCACCCAUGUCAAUGGAUGGAGAGAAGAGAUGGC” are 28 nM and 30.7 nM.
Consider “AGAUCACAUGAGGAUCACCCAUGUCAGGAUAUGAUACUAUGUACUUCGGUACAUAGUAUCAGAAGGGACUUAAA”, for which the “apparent Kd” value reads like this: under setting [3], 101 nM; under setting [4], 283 nM.
